In brackets after ≈: the same amount, converted by molar mass. Activity calls are given as the source filed them. No cut-off for these calls is given here.
Legend:
[1] = species: Homo sapiens; assay: Selectivity ratio of Ki for human OX1R expressed in CHOK1 cell membranes to Ki for human OX2R expressed in CHOK1 cell membranes; format: cell-based
Method in brief: (§1)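 Radioligand competition binding used membranes from CHO-K1 cells overexpressing human OX1R or OX2R. […] The selectivity ratio is OX1R Ki divided by OX2R Ki.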

[2] = target: T1, Orexin receptor type 2 (Homo sapiens, UniProt O43614); assay: Displacement of [3H](S)-N-(2-(1H-pyrrol-1-yl)phenyl)-1-(2-(1-methyl-1H-benzo[d]imidazol-2-ylthio)acetyl)pyrrolidine-2-carboxamide from human OX2R expressed in CHOK1 cell membranes; method in brief: as §1
T1 sequence (O43614 whole entry): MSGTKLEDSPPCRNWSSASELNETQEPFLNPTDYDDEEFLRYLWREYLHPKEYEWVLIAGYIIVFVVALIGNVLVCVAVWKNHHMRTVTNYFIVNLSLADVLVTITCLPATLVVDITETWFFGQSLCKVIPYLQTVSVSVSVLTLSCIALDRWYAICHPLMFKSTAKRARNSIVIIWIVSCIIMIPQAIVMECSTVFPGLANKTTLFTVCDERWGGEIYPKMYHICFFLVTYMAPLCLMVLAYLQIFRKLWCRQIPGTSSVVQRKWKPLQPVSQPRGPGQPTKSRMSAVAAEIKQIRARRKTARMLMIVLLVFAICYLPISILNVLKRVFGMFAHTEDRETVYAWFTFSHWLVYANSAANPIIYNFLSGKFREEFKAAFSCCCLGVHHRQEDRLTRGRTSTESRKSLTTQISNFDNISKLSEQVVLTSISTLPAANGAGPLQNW

[3] = target: T2, Orexin/Hypocretin receptor type 1 (Homo sapiens, UniProt O43613); assay: Antagonist activity at human OX1R expressed in CHOK1 cells assessed as reduction in orexin A-induced calcium flux preincubated followed by orexin A addition by FLIPR assays; format: functional, cell-based
T2 sequence (O43613 whole entry): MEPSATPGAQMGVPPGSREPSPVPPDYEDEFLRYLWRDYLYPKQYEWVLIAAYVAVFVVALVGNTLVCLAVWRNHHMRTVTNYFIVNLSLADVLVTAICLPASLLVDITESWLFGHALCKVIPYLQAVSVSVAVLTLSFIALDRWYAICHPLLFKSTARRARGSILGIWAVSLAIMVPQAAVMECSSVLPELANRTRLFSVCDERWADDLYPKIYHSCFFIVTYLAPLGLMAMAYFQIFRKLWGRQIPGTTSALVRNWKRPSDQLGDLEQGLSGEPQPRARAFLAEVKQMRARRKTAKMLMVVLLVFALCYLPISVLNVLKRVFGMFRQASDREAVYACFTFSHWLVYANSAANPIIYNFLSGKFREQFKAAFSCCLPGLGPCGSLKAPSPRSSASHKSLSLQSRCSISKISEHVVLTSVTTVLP

[4] = target: T1, Orexin receptor type 2; assay: Antagonist activity at human OX2R expressed in CHOK1 cells assessed as reduction in orexin A-induced calcium flux preincubated followed by orexin A addition by FLIPR assays; format: functional, cell-based
[5] = target: T2, Orexin/Hypocretin receptor type 1; assay: Displacement of [3H](S)-N-(biphenyl-2-yl)-1-(2-(1-methyl-1H-benzo[d]imidazol-2-ylthio)acetyl)pyrrolidine-2-carboxamide from human OX1R expressed in CHOK1 cell membranes
Method in brief: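 Radioligand competition binding used membranes from CHO-K1 cells overexpressing human OX1R or OX2R. The selectivity ratio is OX1R Ki divided by OX2R Ki.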

[6] = species: Homo sapiens; assay: Selectivity ratio of IC50 for human OX1R expressed in CHOK1 cells to IC50 for human OX2R expressed in CHOK1 cells by FLIPR assay; format: cell-based
[7] = target: T3, Nuclear receptor subfamily 1 group I member 2 (Homo sapiens, UniProt O75469); assay: Inhibition of PXR (unknown origin); format: ADME
T3 sequence (O75469 whole entry): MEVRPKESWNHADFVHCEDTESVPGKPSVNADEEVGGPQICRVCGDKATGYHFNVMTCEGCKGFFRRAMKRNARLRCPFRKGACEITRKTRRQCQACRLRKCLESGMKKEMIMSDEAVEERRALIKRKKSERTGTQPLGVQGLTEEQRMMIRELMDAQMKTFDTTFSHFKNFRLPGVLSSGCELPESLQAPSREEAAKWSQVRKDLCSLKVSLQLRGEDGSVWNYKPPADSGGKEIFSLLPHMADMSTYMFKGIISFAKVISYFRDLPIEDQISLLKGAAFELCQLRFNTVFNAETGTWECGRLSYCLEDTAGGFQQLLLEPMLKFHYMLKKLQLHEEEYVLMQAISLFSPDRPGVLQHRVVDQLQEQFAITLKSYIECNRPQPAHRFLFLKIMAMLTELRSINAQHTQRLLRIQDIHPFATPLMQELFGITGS

[8] = Solubility of the compound in pH 1.8 SGF at 0.1 mg/ml after 15 mins by reverse-phase chromatography; format: physicochemical; conditions: simulated gastric fluid (SGF)
Method in brief: (§2)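 Compound at […] was stirred at 80 rpm in SGF (0.01 N HCl, 0.9 wt.% NaCl, pH 1.8) or FASSIF (3 mM sodium taurocholate, 0.75 mM lecithin, 100 mM NaCl, NaOH/NaH₂PO₄, pH 6.5). It was then centrifuged at 14k rpm for 15 min.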

[9] = Solubility of the compound in pH 6.5 FASSIF at 0.1 mg/ml after 15 mins by reverse-phase chromatography; format: physicochemical; conditions: fasted state simulated intestinal fluid (FaSSIF); method in brief: as §2
[10] = test system: Mus musculus; assay: Sleep promoting activity in mouse assessed as attenuation of active wake at 30 mg/kg, po administered in late active phase for 5 consecutive days measured up to 1.5 hrs post dose by electroencephalogram/electromyogram analysis
[11] = test system: OX2R knockout mouse (Mus musculus); assay: Sleep promoting activity in OX2R knockout mouse assessed as increase in NREM sleep at 30 mg/kg, po administered in late active phase for 5 consecutive days by electroencephalogram/electromyogram analysis
[12] = test system: Mus musculus; assay: Sleep promoting activity in mouse assessed as increase in REM sleep at 30 mg/kg, po administered in late active phase for 5 consecutive days by electroencephalogram/electromyogram analysis
[13] = test system: OX2R knockout mouse (Mus musculus); assay: Sleep promoting activity in OX2R knockout mouse assessed as attenuation of active wake at 30 mg/kg, po administered in late active phase for 5 consecutive days by electroencephalogram/electromyogram analysis
[14] = test system: Mus musculus; assay: Sleep promoting activity in mouse assessed as increase in NREM sleep at 30 mg/kg, po administered in late active phase for 5 consecutive days by electroencephalogram/electromyogram analysis
[15] = test system: Rattus norvegicus; assay: Sleep promoting activity in po dosed rat assessed as attenuation of active wake administered in mid active phase for 3 consecutive days measured up to 2 hrs post dose by electroencephalogram/electromyogram analysis; format: functional, organism-based
Method in brief: (§3)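 Rats carried implanted radio-telemetry devices for EEG/EMG polysomnography. Oral doses were 0.5 (n=16), 1 (n=14) or 3 mg/kg (n=12) versus vehicle (20% vitamin E TPGS). Dosing was at ZT18:00 (6 h after lights off) on 3 consecutive days in a balanced cross-over. Active wake, NREM and REM time was scored in 30-min bins, and all treatment days were averaged over 24 h.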

[16] = test system: Rattus norvegicus; assay: Sleep promoting activity in rat assessed as increase in NREM sleep at 0.5 to 3 mg/kg, po administered in mid active phase for 3 consecutive days by electroencephalogram/electromyogram analysis; format: functional, organism-based; method in brief: as §3
[17] = test system: Rattus norvegicus; assay: Sleep promoting activity in rat assessed as increase in REM sleep at 0.5 to 3 mg/kg, po administered in mid active phase for 3 consecutive days by electroencephalogram/electromyogram analysis; format: functional, organism-based; method in brief: as §3
[18] = Time-dependent inhibition of CYP450 (unknown origin); format: ADME; conditions: human

Row | Compound | Ratio Ki [1] | Ki [2] [nM] | IC50 [3] [nM] | Ki [5] [nM] | Ratio IC50 [6] | further results
1 | COC(=O)c1cccnc1O[C@@H]1CC[C@@H](C)N(C(=O)c2ccccc2-n2nccn2)C1 | 26 | 2.5 | 309 | 66 | 9 | IC50 [4]: 35 nM
2 | COC(=O)c1cccnc1S[C@@H]1CC[C@@H](C)N(C(=O)c2ccccc2-n2nccn2)C1 | 8 | 0.8 | – | 6.3 | 2 | –
3 | Cc1c(C#N)ccnc1O[C@@H]1CC[C@@H](C)N(C(=O)c2ccc(Br)nc2-n2nccn2)C1 | 326 | – | > 10000 | – | > 345 | –
4 | CCOc1ccccc1C(=O)N1C[C@H](Oc2nccc(C#N)c2C)CC[C@H]1C | 849 | – | 2100 | – | 350 | inhibition (INH) [7]: Active
5 | C[C@@H]1CC[C@@H](Oc2nccc3c2C(=O)OC3(C)C)CN1C(=O)c1ccccc1-n1nccn1 | 379 | 2.2 | – | 834 | 414 | –
6 | C[C@@H]1CC[C@@H](Nc2cc(C#N)ccn2)CN1C(=O)c1ccccc1-n1nccn1 | 319 | 0.9 | 1740 | 287 | 60 | –
7 | C[C@@H]1CC[C@@H](Sc2cc(C#N)ccn2)CN1C(=O)c1ccccc1-n1nccn1 | 191 | 1.7 | – | 324 | 109 | IC50 [4]: 13 nM
8 | C[C@@H]1CC[C@@H](Oc2cc(C#N)ccn2)CN1C(=O)c1ccccc1-n1nccn1 | 518 | – | 3200 to 3830 | – | 295 to 356 | solubility at 0.25 h [8]: 13.7 µg/mL (≈ 35.3 µM); IC50 [4]: 9 to 13 nM; solubility at 0.25 h [9]: 13.5 µg/mL (≈ 34.8 µM); Activity [10]: Active; Activity [11]: inactive; Activity [12]: Active; Activity [13]: inactive; Activity [14]: Active; Activity [15]: Dose-dependent effect; Activity [16]: Active; Activity [17]: Active
9 | Cc1c(C#N)ccnc1O[C@@H]1CC[C@@H](C)N(C(=O)c2ccccc2C(F)(F)F)C1 | 373 | – | 4960 | – | 236 | –
10 | Cc1c(C#N)ccnc1O[C@@H]1CC[C@@H](C)N(C(=O)c2ccccc2C2CC2)C1 | 741 | – | 1740 | – | 193 | –
11 | C[C@@H]1CC[C@@H](Oc2cc(C#N)ccn2)CN1C(=O)c1ccccc1-c1ncccn1 | 438 | – | – | 569 | 175 | solubility at 0.25 h [8]: 680 µg/mL (≈ 1700 µM); solubility at 0.25 h [9]: 660 µg/mL (≈ 1650 µM)
12 | COc1ccc(C(=O)N2C[C@H](Oc3nccc(C#N)c3C)CC[C@H]2C)c(-n2nccn2)c1 | – | – | – | – | – | inhibition (INH) [7]: Active
13 | COc1ccc(C(=O)N2C[C@H](Oc3nccc(C#N)c3C)CC[C@H]2C)c(C2CC2)n1 | – | – | – | – | – | TDI [18]: Active
14 | COc1ccc(C(=O)N2C[C@H](Oc3nccc(C#N)c3C)CC[C@H]2C)c(-n2nccn2)n1 | 1190 | – | 5930 | – | 282 | inhibition (INH) [7]: Active
15 | Cc1c(C#N)ccnc1O[C@@H]1CC[C@@H](C)N(C(=O)c2cccnc2-c2ccccc2)C1 | 434 | – | 4670 | – | 180 | –
16 | CC(=O)Nc1cc(C(=O)N2C[C@H](Oc3nccc(C#N)c3C)CC[C@H]2C)c(-c2ccccc2)cn1 | 14 | 0.7 | 71 | 10 | 2 | IC50 [4]: 38 nM
17 | COc1ccc(C(=O)N2C[C@H](Oc3nccc(C#N)c3C)CC[C@H]2C)c(SC)n1 | 1260 | – | > 10000 | – | > 455 | TDI [18]: Active
18 | Cc1c(C#N)ccnc1O[C@@H]1CC[C@@H](C)N(C(=O)c2ccccc2N2CCCC2)C1 | 232 | – | 3100 | – | 107 | TDI [18]: Active
19 | Cc1c(C#N)ccnc1O[C@@H]1CC[C@@H](C)N(C(=O)c2ccccc2-n2ncnn2)C1 | 358 | – | 4590 | – | 596 | –
20 | CC(=O)Nc1ccc(-c2ccccc2)c(C(=O)N2C[C@H](Oc3nccc(C#N)c3C)CC[C@H]2C)n1 | 20 | 0.6 | 74 | 12 | 2 | IC50 [4]: 38 nM
21 | COC(=O)c1cccnc1N[C@@H]1CC[C@@H](C)N(C(=O)c2ccccc2-n2nccn2)C1 | 30 | 0.4 | 69 | 12 | 2 | –
22 | COC(=O)c1c(C#N)ccnc1O[C@@H]1CC[C@@H](C)N(C(=O)c2ccccc2-n2nccn2)C1 | 112 | 0.5 | – | – | 39 | –
23 | Cc1c(C#N)ccnc1O[C@@H]1CC[C@@H](C)N(C(=O)c2ccccc2-n2nccn2)C1 | 285 | – | 996 | – | 125 | –
24 | COC(=O)c1ccnc(O[C@@H]2CC[C@@H](C)N(C(=O)c3ccccc3-n3nccn3)C2)c1 | 80 | – | – | – | 82 | –
